Consider 88 compounds from PubChem BioAssay AID540295 (The Scripps Research Institute Molecular Screening Center, 2011).

The whole screen tested about 360,000 compounds, of which about 1,700 (0.47%) were called active. The sample holds actives, similar compounds and a random draw of the others, so the mix is not that of the screen. A number with no mark means an inactive call.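 The calls were made as follows: active = inhibition above its plate's cutoff, the mean of tested wells on that plate plus 3 SD (cut at about 29% in these data); inactive = the rest.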

Sequence of Melanocortin receptor 4 (Homo sapiens) (P32245 whole entry, looked up): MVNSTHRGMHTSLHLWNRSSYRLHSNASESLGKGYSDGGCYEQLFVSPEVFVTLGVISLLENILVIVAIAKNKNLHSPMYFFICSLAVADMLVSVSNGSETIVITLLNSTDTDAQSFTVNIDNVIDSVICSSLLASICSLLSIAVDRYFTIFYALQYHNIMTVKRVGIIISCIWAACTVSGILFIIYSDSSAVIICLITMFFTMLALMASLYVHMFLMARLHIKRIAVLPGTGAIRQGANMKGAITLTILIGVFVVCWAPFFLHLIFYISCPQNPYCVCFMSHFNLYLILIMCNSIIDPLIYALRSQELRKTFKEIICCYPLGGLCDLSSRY

This assay addresses Melanocortin receptor 4 (Homo sapiens) (UniProt P32245). The assay is described as follows: MC4R antagonists of cAMP signaling, primary screen, cell-based, TR-FRET, antagonist arm of biased-ligand search (AID 540295).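 Also: 0% = Melanotan II alone and 100% = Melanotan II plus saturating MCL0020.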 Conditions: MC4R-expressing cells, MTII-stimulated cAMP, LANCE TR-FRET; at 6.5 µM; active compounds read high. In short, it runs like this:
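Assay system: human MC4R-expressing U2OS cells; reagent: Melanotan II stimulation of cells; dosing: 6.5 µM single dose; timing: compound 30 min, challenge 1 h, detection 1 h; signal: TR-FRET cAMP assay; replicates: one well per compound, no replicates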
On the technique in general: Time-resolved FRET reads energy transfer from a long-lived donor to a nearby acceptor.
One may read the inhibition as the relative decrease from the control value, in per cent. As for `CSc1nnc2c(n1)OC(c1ccsc1)N(C(C)=O)c1ccccc1-2` (stereo not drawn), the inhibition is 3.07%.
Then `CCOC(=O)N1CCN(C(=O)c2ccccc2N(Cc2ccccc2)S(=O)(=O)c2ccc(OC)cc2)CC1`, with -11%; and `Cc1sc2nc(-c3ccccc3F)oc(=O)c2c1C`, with 2.06%; and `COc1ccccc1NC(=O)c1ccc2nc(N3C(=O)CCC3=O)sc2c1`, with 35.1% (active).
The result for `CC(CC(=O)C1C(C)C=CCC1(C)C)NNC(N)=O` (stereo not drawn) reads 0.06%; that for `Cc1ccnc(NC(=O)c2ccc(Cl)c([N+](=O)[O-])c2)c1`, 23.3%.
The result for `O=C(Nc1ccccc1F)c1cc(S(=O)(=O)N2CCCCC2)cs1` reads 3.77%.
`Cc1coc2cc3oc(=O)c(CCC(=O)O)c(C)c3cc12`: the inhibition was 4.19%.
Consider `O=C(CN1CCCSc2ccccc21)N1CCN(S(=O)(=O)c2ccccc2)CC1`, for which the inhibition is 5.29%.
Then `O=C(OCC(=O)N1CCCC1)c1ccc(Cl)nc1`, with -3.4%.
Then `CCNC(=O)CCc1nc(-c2ccc(C(C)(C)C)cc2)no1`, with 9.83%; and `CC1(C)C(c2cccs2)=[N+]([O-])C2(CCCCC2=O)N1O` (stereo not drawn), with 29.8% (active).
Then `CC(=O)Nc1cccc(-c2cc(NC(C)=O)c3ncc(-c4ccccc4)n3c2)c1`, with 9.96%.
`COc1cccc(NC(=O)c2ccccc2N(Cc2ccccc2)S(C)(=O)=O)c1`: the inhibition is 4.09%.
Then `CC1(C)Cc2ccccc2/C(=C/C(=O)c2ccccc2)N1`, with -4.86%; and `Cc1nnc(N/N=C/c2ccccn2)[nH]c1=O`, with -1.07%; and `Cc1cc(=O)oc2c3c(cc(OCC(=O)NCc4ccccn4)c12)OC(C)(C)CC3`, with -0.73%.
Take `CC(=O)NC12CC3CC(C1)CC(C(=O)N1CCN(C(=O)c4ccco4)CC1)(C3)C2`: the inhibition is -0.56%.
The result for `COc1ccc(-c2ccc3c(c2)C2CC3CCN2CCC#N)cc1` (stereo not drawn) reads 8.84%; that for `Cc1cc(-n2cnc(-c3cn(C)nc3C)n2)no1`, 3.28%; that for `Cc1ccc(SC(CC(=O)c2ccc(C(C)(C)C)cc2)C(=O)O)cc1` (stereo not drawn), 31.2% (active).
The result for `O=C1CCC([N+](=O)[O-])C(c2ccccc2Br)N1` (stereo not drawn) reads 25.1%; that for `CSc1ncnc2c1ncn2CCCNCC(C)c1ccccc1` (stereo not drawn), 0.11%.
Then `CC(=O)N1CCN(S(=O)(=O)c2c(F)cc(F)c(Cl)c2F)CC1`, with 32.7% (active); and `CCOc1ncccc1C(=O)NCCc1ccc(OC)cc1`, with -0.79%; and `Brc1c(CSc2nncc3ccccc23)nc2ccccn12`, with 0.34%.
Turning to `Brc1ccc(CN2CC[C@H]3C=CCc4cccc(c43)C2)cc1`, the inhibition is 11.3%.
As to `CCOC(=O)N1CCN(Cc2nnc(-c3ccccc3Cl)o2)CC1`, the inhibition was 2.09%.
Then `O=C(Cn1nnc2ccccc2c1=O)Nc1cc(C(F)(F)F)ccc1N1CCOCC1`, with 30.3% (active).
The result for `CCCCCOC(=O)C1=C(C)Nc2nnnn2C1c1ccc(OC)c(OC)c1OC` (stereo not drawn) reads 12.4%; that for `Cc1c(CNCCc2ccccc2)c(C(=O)O)c(C)n1-c1ccccc1`, 11.5%.
Then `O=C(OCC(=O)N1CCCCCC1)c1ccc(Cl)nc1`, with 2.21%.
Consider `Cc1c(CCC(=O)O)c(=O)oc2cc(OCc3ccc(Br)cc3)ccc12`, for which the inhibition was 29.8% (active).
The result for `COc1ccc(S(=O)(=O)N2CCOC2CNC(=O)C(=O)NCc2ccc(F)cc2)cc1` (stereo not drawn) reads 5.37%.
Then `CC(C)N(c1ccccc1)c1ncnc(NCCC(=O)O)c1[N+](=O)[O-]`, with 9.58%; and `Cc1cccc(C(=O)N2CCCC(Nc3ccc(C(C)C)cc3)C2)n1` (stereo not drawn), with -4.44%; and `CCCCOc1ccc(C(=O)N/C(=C/C=C/c2ccccc2)C(=O)N2CCOCC2)cc1`, with 3.43%.
Then `CCOC(=O)C(C)n1cnc2scc(-c3ccc(C)c(C)c3)c2c1=O` (stereo not drawn), with 1.47%.
Consider `O=C(c1ccc2c(c1)C(=O)N(c1ccc(Cl)cc1)C2=O)N1CCN(c2ccccn2)CC1`, for which the inhibition was 7.23%.
Then `CN(C)/C=C(/C(=O)c1ccc(F)cc1)S(=O)(=O)c1ccc(F)cc1`, with -0.11%.
Then `CCOc1ccc(N(C(=O)c2snc(C(N)=O)c2N)C(C(=O)NCC2CCCO2)c2c[nH]c3ccccc23)cc1` (stereo not drawn), with 12.3%; and `O=C(NCC1CCCO1)c1ccc(S(=O)(=O)Nc2ccc(F)cc2)cc1` (stereo not drawn), with 1.8%.
The result for `Cc1ccc(S(=O)(=O)CCC(=O)OCC(=O)N(C)C2CCS(=O)(=O)C2)cc1` (stereo not drawn) reads 0.56%.
For the compound `Cc1ccc(S(=O)(=O)NC(C(=O)N2CCOCCOCCOCCOCC2)c2ccccc2)cc1` (stereo not drawn), the inhibition is -0.07%.
Then `COc1ccccc1-c1nnc(NC(=O)c2cccc(N3C(=O)CCC3=O)c2)o1`, with 17.9%; and `O=C(COC(=O)CSc1ccccc1)Nc1ccc(F)cc1F`, with 9.52%; and `CC(C)Oc1ccc(/C=C(\NC(=O)/C=C/c2ccco2)C(=O)NCCc2nc3ccccc3[nH]2)cc1`, with 28.9% (active).
With `COc1ccc(-n2nc(C(=O)NCC(=O)N3CCN(c4ccccc4OC)CC3)c3ccccc3c2=O)c(OC)c1`, the inhibition is 1.93%.
Then `O=C1C(Cl)=C(Oc2ccccc2)C(=O)c2ccccc21`, with 93.5% (active); and `COc1ccc(Sc2ccc(NC(=O)c3cccc(Cl)c3)cc2C#N)cc1`, with 5.3%; and `COCC(C)NC(=O)c1ccc(-n2nc(C(F)(F)F)cc2-c2cccs2)cc1` (stereo not drawn), with 11.7%.
The result for `Cn1c(=O)[nH]c(=O)c2c1nc(CN1CCN(c3ccccc3F)CC1)n2CCc1ccccc1` reads 4.45%; that for `O=C(Nc1ccc(F)c([N+](=O)[O-])c1)C1CC(=O)N(Cc2ccccc2)C1` (stereo not drawn), 35.5% (active).
The result for `COC(=O)c1sc(-c2ccc(C(C)(C)C)cc2)cc1NC(=O)/C=C/C(=O)O` reads 37.3% (active); that for `CCCS(=O)(=O)NC(=O)C1(C)CCCN(C(=O)c2ccnc(Cl)c2)C1` (stereo not drawn), -1.37%.
For `CCN1CCN(C(=O)CN(C)S(=O)(=O)c2ccc(OC)cc2)CC1`, the inhibition is 9.54%.
Then `CCOc1ccc(CCNC(=O)CN2C(=O)NC3(CCc4ccccc43)C2=O)cc1OCC` (stereo not drawn), with 7.52%; and `Cc1ccccc1-c1n[nH]c(=S)n1/N=C/c1ccc(-c2ccccc2Br)o1`, with 28.7% (active).
The result for `Cc1ccc(N(C(=O)c2snc(C(N)=O)c2N)C(C(=O)NCC2CCCO2)c2c[nH]c3ccccc23)cc1` (stereo not drawn) reads 21.4%; that for `O=C(Nc1ccc2ccccc2c1[N+](=O)[O-])c1ccccc1`, -1.17%.
Then `CCOc1ccc(S(=O)(=O)NCc2ccc3c(c2)OCO3)cc1C`, with 3.78%; and `O=C(c1ccc(Cl)c(S(=O)(=O)N2CCCCCC2)c1)N1CCN(c2ccc(O)cc2)CC1`, with -1.58%.
`COc1cc(C(=O)N2CCOC23CCN(Cc2ccccc2)CC3)cc(OC)c1OC`: the inhibition was 0.19%.
The result for `N#C/C=C1\Sc2ccccc2C(=O)N1CC(=O)N1CCN(S(=O)(=O)c2ccccc2)CC1` reads 33.4% (active); that for `COc1ccccc1-c1n[nH]c2c1[C@H](C)CC[C@H]2C(C)C`, 10%.
The result for `O=C(CCNC(=O)C1CCN(S(=O)(=O)c2ccccc2)CC1)NC1CC1` reads 8.45%; that for `O=C(COc1ccc(-n2cnnn2)cc1)Nc1ccccc1Cl`, -4.5%.
Then `CCCS(=O)(=O)NC(=O)C1(C)CCCN(C(=O)c2cc(C)on2)C1` (stereo not drawn), with 10.6%; and `O=C(Nc1nccs1)c1cc(S(=O)(=O)N2CCOCC2)c(Cl)cc1Cl`, with 35.1% (active); and `COc1ccc(NS(=O)(=O)c2ccc(C)c(C(=O)NNC(=O)c3csc(N4CCOCC4)n3)c2)cc1`, with -2.21%.
With `C=CCOC(=O)C1=C(C)N=C2SCCC(=O)N2C1/C=C/c1ccccc1OC` (stereo not drawn), the inhibition was 6.17%.
The result for `COc1ccc(Cl)cc1-c1cc(C(=O)Nc2cc(OC)c(OC)c(OC)c2)[nH]n1` reads 29.8% (active).
Then `S=C(Cc1ccc(Cl)cc1)N1CCOCC1`, with 2.15%; and `COc1cc([N+](=O)[O-])ccc1NC(=O)COC(=O)CCOc1ccc(C)cc1`, with 7.73%.
Then `CCOC(=O)CSc1nc(N2CCOCC2)c2c(c1C#N)CC(C(C)C)OC2` (stereo not drawn), with 28.7% (active); and `CCN(CCCNC(=O)C1CCN(S(=O)(=O)c2cnc[nH]2)CC1)c1ccccc1`, with 17.3%; and `O=C(NCc1ccccc1)C1=C[C@@H](c2ccccc2)C[C@@H](OCCCCO)O1`, with -12.3%.
Regarding `Cc1ccc(Nc2cc(C)nc3c(C)ccc([N+](=O)[O-])c23)cc1`, the inhibition is -5.69%.
Then `COc1ccc(Nc2ncc(F)c(N3CCOCC3)n2)cc1`, with -0.86%; and `O=C(c1ccc2c(c1)N(Cc1ccc(F)cc1)C(=O)c1ccccc1S2(=O)=O)N1CCN(c2ccccn2)CC1`, with 30.5% (active); and `Cc1ccc(C)c(NC(=O)CN(C)C(=O)COc2ccc3ccccc3c2)c1`, with 2.76%.
The result for `CN(CC(=O)NCC(c1ccccc1)N1CCCC1)S(=O)(=O)c1ccc(Cl)cc1` (stereo not drawn) reads -2.78%; that for `Cc1ccc(CSc2nnc(-c3cnccn3)n2C)cc1`, 29.1% (active); that for `COc1cccc(NC(=O)c2nn(-c3ccc(OC)cc3OC)c(=O)c3ccccc23)c1`, -1.09%.
The result for `COc1ccc(C(=O)N2CCCCC2c2cc(C(=O)Nc3ccc(F)c(Cl)c3)no2)cc1` (stereo not drawn) reads 16.2%; that for `O=C(COC(=O)Cn1cnc2ccccc2c1=O)NCc1ccccc1Cl`, 10.8%; that for `COc1cccc(NC(=O)Cn2c3ccccc3c3nc4n(c(=O)c32)CCS4)c1`, 19.8%.
On to `CC(C)Nc1nc(NCCOc2ccccc2Cl)c2sccc2n1`, for which the inhibition was -7.14%.
